# Assay results pooled from the literature.
# Cell line: NCI-H23
# Read-out: cell growth or viability
SMILES,test,setting,endpoint,result
Cc1cccc(-n2ncc(Br)c(Br)c2=O)c1,resazurin,96 h,IC50,0.21 µM
COc1ccc(C(=O)/C=C/c2cccc(Br)c2)cc1S(N)(=O)=O,SRB,10 µM,inhibition,166%
O=C(/C=C/c1ccc2c(=O)n(CCO)cnc2c1)NO,SRB,48 h,IC50,4.2 µM
CC/C(=C(\c1ccccc1)c1ccc(OCCN(C)C)cc1)c1ccccc1,ATP luminescence,72 h,EC90,18.3 µM
CCCCc1n(Cc2ccc3ccccc3n2)cc[n+]1Cc1ccc2ccccc2n1,SRB,,TGI,7.27 µM
O=C1NC(=NCc2cccs2)S/C1=C\c1ccc2ncccc2c1,,,IC50,> 10 µM
COc1ccc(-c2ccc(-c3ccc(C(=N)N)nc3)s2)cc1Cl,SRB,,GI50,1.8 µM
COc1ccc(C(=O)/C=C/c2c(F)cccc2Cl)cc1S(N)(=O)=O,SRB,10 µM,inhibition,116%
O=C(/C=C/c1ccc2ncn(CCCl)c(=O)c2c1)NO,SRB,48 h,IC50,3.2 µM
COc1ccc(C(=O)/C=C/c2cccc(Cl)c2Cl)cc1S(N)(=O)=O,SRB,48 h,GI50,3.8 µM
CCCc1n(Cc2ccc3ccccc3n2)cc[n+]1Cc1ccc2ccccc2c1,SRB,,TGI,10.6 µM
S=C([S][Au-][P+](CCCCCC[P+]([Au-][S]C(=S)n1cccn1)(c1ccccc1)c1ccccc1)(c1ccccc1)c1ccccc1)n1cccn1,SRB,,GI50,4.76 µM
COc1ccc(C(=O)/C=C/c2ccc3c(c2)OCCO3)cc1S(N)(=O)=O,SRB,10 µM,inhibition,27%
c1ccc2cc(Cn3cc[n+](Cc4ccc5ccccc5c4)c3)ccc2c1,SRB,,TGI,10.1 µM
COc1cc(-c2ccc(-c3ccc(C(=N)N)nc3)s2)cc(OC)c1OC,SRB,,GI50,6.4 µM
COc1ccc(C(=O)/C=C/c2cccc3ccccc23)cc1S(N)(=O)=O,SRB,48 h,GI50,2.2 µM
CCc1n(Cc2ccc3ccccc3n2)cc[n+]1Cc1ccc2ccccc2n1,SRB,,TGI,8.66 µM
